From ChEMBL document CHEMBL1122791, “Inhibition of arabinose 5-phosphate isomerase. An approach to the inhibition of bacterial lipopolysaccharide biosynthesis” (J Med Chem, 1984)
Blank lines part the entries; values can stand above or below the molecule they belong to. Calls of active or inactive are those of the source. The calls are words filed in the database; no cut-off is given here.

Assays:
[1] = tested on: arabinose 5-phosphate isomerase (Escherichia coli); assay: Inhibitory activity against Arabinose-5-phosphate isomerase; Unstable.
[2] = tested on: arabinose 5-phosphate isomerase (Escherichia coli); assay: Inhibitory activity against Arabinose-5-phosphate isomerase at a concentration of 6 mM
[3] = tested on: arabinose 5-phosphate isomerase (Escherichia coli); assay: Inhibitory activity against Arabinose-5-phosphate isomerase at a concentration of 6 mM; Not active.
[4] = target: arabinose 5-phosphate isomerase (Escherichia coli) (UniProt P45395); assay: Inhibitory activity against Arabinose-5-phosphate isomerase at a concentration of 2.4 mM; Not active.
arabinose 5-phosphate isomerase (Escherichia coli) (UniProt P45395), sequence (P45395 whole entry, looked up): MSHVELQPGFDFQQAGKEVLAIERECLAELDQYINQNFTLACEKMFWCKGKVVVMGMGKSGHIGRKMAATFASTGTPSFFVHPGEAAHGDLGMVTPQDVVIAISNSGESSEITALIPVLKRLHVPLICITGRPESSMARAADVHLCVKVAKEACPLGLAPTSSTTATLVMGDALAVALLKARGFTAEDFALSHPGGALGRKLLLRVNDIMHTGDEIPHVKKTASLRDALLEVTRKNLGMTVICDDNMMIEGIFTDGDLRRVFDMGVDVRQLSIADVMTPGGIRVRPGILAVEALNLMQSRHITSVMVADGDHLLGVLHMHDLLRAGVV

[5] = tested on: arabinose 5-phosphate isomerase (Escherichia coli); assay: Inhibitory activity against Arabinose-5-phosphate isomerase at a concentration of 5 mM; NA = not active at 5
[6] = tested on: arabinose 5-phosphate isomerase (Escherichia coli); assay: Inhibitory activity against Arabinose-5-phosphate isomerase at a concentration of 2 mM; Not active.
[7] = target: arabinose 5-phosphate isomerase (Escherichia coli) (UniProt P45395); assay: Inhibitory activity against Arabinose-5-phosphate isomerase at a concentration of 12 mM; Not active.
[8] = tested on: arabinose 5-phosphate isomerase (Escherichia coli); assay: Inhibitory activity against Arabinose-5-phosphate isomerase at a concentration of 5 mM; Not active.
[9] = target: T1, Arabinose 5-phosphate isomerase KdsD (Salmonella typhimurium (strain LT2 / SGSC1412 / ATCC 700720), UniProt Q8ZLS1); assay: Inhibitory activity against Arabinose-5-phosphate isomerase; Interfered.
T1 sequence (Q8ZLS1 whole entry): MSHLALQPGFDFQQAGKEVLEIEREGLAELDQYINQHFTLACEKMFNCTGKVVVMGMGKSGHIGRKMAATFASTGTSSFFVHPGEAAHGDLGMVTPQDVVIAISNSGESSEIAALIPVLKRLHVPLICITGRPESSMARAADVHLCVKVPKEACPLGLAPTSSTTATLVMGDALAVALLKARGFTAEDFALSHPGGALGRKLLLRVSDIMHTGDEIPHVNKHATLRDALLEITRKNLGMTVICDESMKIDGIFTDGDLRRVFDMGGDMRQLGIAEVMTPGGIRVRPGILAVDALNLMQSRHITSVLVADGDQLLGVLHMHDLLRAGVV
Outline: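 Isomerase from E. coli B cells, purified 50-fold. Inhibitor and enzyme were preincubated 2 min at 37 °C in 0.1 M histidine buffer, pH 7.5. The reaction was started with 10 mM (stock) D-arabinose 5-phosphate or D-ribulose 5-phosphate. It was stopped at 0, 3, 6, 9 and 12 min with cysteine HCl, then H2SO4. Ketose was read at 540 nm by carbazole colour (30 min, 37 °C).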

[10] = tested on: arabinose 5-phosphate isomerase (Escherichia coli); assay: Inhibitory activity against Arabinose-5-phosphate isomerase; Not active.
[11] = tested on: arabinose 5-phosphate isomerase (Escherichia coli); assay: Inhibitory activity against Arabinose-5-phosphate isomerase at a concentration of 1.5 mM; Not active.
[12] = target: arabinose 5-phosphate isomerase (Escherichia coli) (UniProt P45395); assay: Inhibitory activity against Arabinose-5-phosphate isomerase at a concentration of 3 mM; Not active.
[13] = compound: O=P(O)(O)OC[C@H]1O[C@@H](O)[C@@H](O)[C@@H]1O; assay: Inhibitory activity against Arabinose-5-phosphate isomerase; conditions: Escherichia coli B

Molecule: O=C1O[C@H](CCl)[C@@H](O)[C@H]1O
- inhibition [2]: 12%

Molecule: NS(=O)(=O)OC[C@H]1OC(=O)[C@H](O)[C@@H]1O
- inhibition [7]: inactive

Molecule: O=[N+]([O-])OC[C@H]1O[C@H](O)[C@@H](O)[C@@H]1O
- I 50 [9]: Interfered

Molecule: O=C(O)C(=O)OC[C@H]1OC(=O)[C@H](O)[C@@H]1O
- inhibition [10]: inactive

Molecule: O=P(O)(O)OCC(O)C(O)CCO (stereo not given)
- inhibition [11]: inactive

Molecule: COC1C(COP(=O)(O)O)OC(O)C1O (stereo not given)
- inhibition [12]: inactive

Molecule: O=P(O)(O)OCC1OC(O)C(O)C1OCc1ccccc1 (stereo not given)
- inhibition [3]: inactive

B1: Arabinose 5-phosphate isomerase KdsD (Salmonella typhimurium (strain LT2 / SGSC1412 / ATCC 700720)), Q8ZLS1 (protein)
chain: MSHLALQPGFDFQQAGKEVLEIEREGLAELDQYINQHFTLACEKMFNCTGKVVVMGMGKSGHIGRKMAATFASTGTSSFFVHPGEAAHGDLGMVTPQDVVIAISNSGESSEIAALIPVLKRLHVPLICITGRPESSMARAADVHLCVKVPKEACPLGLAPTSSTTATLVMGDALAVALLKARGFTAEDFALSHPGGALGRKLLLRVSDIMHTGDEIPHVNKHATLRDALLEITRKNLGMTVICDESMKIDGIFTDGDLRRVFDMGGDMRQLGIAEVMTPGGIRVRPGILAVDALNLMQSRHITSVLVADGDQLLGVLHMHDLLRAGVV
- Km [13]: 200 µM

Other lines, results leading:

- I 50 [1]: Unstable
Molecule: CC(=O)CC(=O)OC[C@H]1O[C@H](O)[C@@H](O)[C@@H]1O

- inhibition [3]: inactive
- inhibition [4]: inactive
Molecule: O=P(O)(O)OCC(O)C(O)C(O)C(O)CO (stereo not given)

- inhibition [5]: inactive
Molecule: C[C@H]1OC(O)[C@H](O)[C@H]1O (stereo not given in full)

- inhibition [3]: inactive
Molecule: O=C1O[C@H](CO)[C@@H](O)[C@H]1O

- inhibition [6]: inactive
Molecule: O=P(O)(O)OCC1OC(O)CC1O (stereo not given)

- inhibition [8]: inactive
Molecule: O=P(O)(O)OCC1OC(O)C(F)C1O (stereo not given)
